# Screens: PubChem BioAssay, several laboratories
# EBNA-1 inh: blocks EBNA-1 binding to DNA; AID 1950; inhibition, % at 14.8 µM; 0.34% of 300,000 active; EBNA-1 DNA binding, fluorescence polarization; in the data active = inhibition above about 28%
# HCV core dimer: blocks dimerization of HCV core protein; AID 1899; TR-FRET GST/Flag-core106 dimerization, 1536-well; 0.33% of 300,000 active; inhibition, % at 5 µM;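 active = inhibition above the mean of all tested compounds plus 3 SD, set per screening campaign, cut at about 45% in these data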
#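 assay system = GST-tagged and Flag-tagged HCV core protein residues 1-106 | controls = unlabelled core106 and no-GST-core106 wells | incubation = compound-protein-antibody incubation 4 h at 22.5 °C | probe or stimulus = Eu donor and XL665 acceptor anti-tag antibodies | read-out = % inhibition based on acceptor/donor emission ratio | signal = TR-FRET 671 and 617 nm emission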
# SUMO HTRF inh: inhibitors of human SUMOylation (UBC9); P63279; HTRF SUMOylation assay, SAE1/SAE2 + UBC9, in vitro; inhibition, % at 35 µM; 0.36% of 290,000 active; AID 2006; in the data active = inhibition above about 50%, passing the limit was not always enough
# Target sequence (P63279 whole entry, looked up): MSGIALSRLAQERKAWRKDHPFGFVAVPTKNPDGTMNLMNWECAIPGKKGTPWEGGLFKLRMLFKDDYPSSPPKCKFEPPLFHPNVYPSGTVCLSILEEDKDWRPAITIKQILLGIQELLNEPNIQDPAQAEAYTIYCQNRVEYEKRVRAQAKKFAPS
# ZTA DNA inh: ZTA (EBV) inhibition in EBNA-1 counter-screen | P03206 | ZTA-DNA binding, fluorescence polarization | inhibition, % at 11 µM | 0.15% of 320,000 active | AID 2234; in the data active = inhibition above about 33%
# Target sequence (P03206 whole entry, looked up): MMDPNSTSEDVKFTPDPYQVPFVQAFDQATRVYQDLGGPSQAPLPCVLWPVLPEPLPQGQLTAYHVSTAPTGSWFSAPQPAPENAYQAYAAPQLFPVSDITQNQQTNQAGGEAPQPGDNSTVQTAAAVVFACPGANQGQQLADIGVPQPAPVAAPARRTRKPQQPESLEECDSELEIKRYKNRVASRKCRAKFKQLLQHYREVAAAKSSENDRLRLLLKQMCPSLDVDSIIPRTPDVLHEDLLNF
# HCV NS3 hel inh: inhibitors of Hepatitis C virus NS3 helicase | AID 1800 | inhibition, % at 10.9 µM | NS3 helicase DNA unwinding, Cy5 molecular beacon fluorescence | 0.56% of 290,000 active;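 active = inhibition above the mean of all tested compounds plus 3 SD, set per campaign, cut at about 35% in these data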;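 also: 0% = DMSO wells and 100% = thioflavine S control wells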
#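 Assay system – hepatitis C virus NS3 helicase domain fragment enzyme · Buffer or medium – MOPS pH 6.5, MgCl2, DTT, Tween20, BSA · Reagent – Cy5/quencher beacon DNA duplex and ATP to start · Compound – single 10.9 µM dose · Timing – 1 h at 25 °C · Technique – Cy5 beacon fluorescence read at start and 1 h · Measure – % inhibition of unwinding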
# * marks the source's active call; other numbers are inactive results; . = no result shown. This is a sample that favours compounds with a hit; in the whole collection about 1.4% have one here.
SMILES,EBNA-1 inh,HCV core dimer,SUMO HTRF inh,ZTA DNA inh,HCV NS3 hel inh
O=C(NCc1ccco1)c1ccc(N2CCOCC2)c([N+](=O)[O-])c1,2.9,1.4,12.2,-1.0,3.8
CN(C)c1ccc(C(=O)c2ccccc2C(=O)O)c(O)c1,-6.1,5.5,10.9,20.6,5.0
CC(=O)Nc1ccc(/C=N/NC(=O)c2cc(-c3ccco3)nc3ccccc23)cc1,13.5,1.9,31.0,9.7,-3.0
CC1CCC2(CC1)NC(=O)N(CC(=O)Nc1sc3c(c1C(N)=O)CCC3)C2=O (stereo not drawn),-3.4,52.2*,35.9,1.3,-0.4
Cc1cc(C(=O)N/N=C/c2cc(Br)ccc2OC(=O)c2ccc(Br)cc2)n[nH]1,10.7,5.5,67.1*,10.9,0.8
O=S(=O)(Nc1nc2ccccc2nc1-[n+]1cccc(N=C([O-])c2ccccc2Cl)c1)c1ccccc1,-8.5,10.5,8.7,1.7,10.5
C/C(CC(=O)Nc1ccc(Cl)c(C(F)(F)F)c1)=N\NC(=O)c1cccc(O)c1,8.2,3.2,-25.2,18.9,8.0
CCCCNCCOCCOc1ccccc1-c1ccccc1,33.6*,-10.3,17.8,-3.7,-16.3
O=C(Nc1ccc(Cl)c(Cl)c1)Nn1cnnc1,.,.,66.9*,.,-12.4
Cc1ccc(S(=O)(=O)/N=C2/C=C(Sc3ncn[nH]3)C(=O)c3ccccc32)c(C)c1,5.8,-5.3,95.5*,31.1,33.0
CS(=O)(=O)C1=NSC2=NC(=O)/C(=C\c3ccc(-c4ccccc4)o3)C(=N)N21,-0.1,-8.6,-4.7,-3.2,14.8
NC(=O)c1ccsc1NC(=O)COC(=O)c1cc(Cl)ccc1O,-2.9,19.8,.,1.3,.
COc1ccc2c(n1)Sc1nc3ccccc3nc1N2,-1.6,-38.3,74.8*,2.1,11.4
Cc1cc(/C=C2/C(=O)N(C)C(=S)N2C)c(C)n1C1CC1,1.3,11.0,11.3,-3.7,6.1
CCc1ccc(CN(C)CC(=O)Nc2ccc(S(=O)(=O)N3CCOCC3)cc2)cc1,.,.,.,20.9,.
O=C(Nc1ccccc1F)C1CCN(S(=O)(=O)c2cccc3nonc23)CC1,-4.6,1.3,10.5,-9.7,-7.5
N#CC1(NC(=O)COC(=O)/C=C/c2ccc3ccccc3n2)CCCCC1,7.8,48.3*,1.8,14.1,4.4
O=C(NCc1ccc(Cl)cc1)c1cc(S(=O)(=O)N2CCCCC2)c[nH]1,-2.7,7.1,-4.4,-3.6,-18.9
O=C(COC(=O)C1C2CC3OC(=O)C1C3C2)Nc1ccc(Br)cc1 (stereo not drawn),0.7,-7.6,14.1,-1.1,12.2
CCN(C(=O)c1ccc2c(=O)n3c(nc2c1)CCCCC3)c1ccccc1C,1.8,2.2,-11.6,4.9,0.6
CCOc1ccc(NC(=O)CCC(=O)NNC(=O)COc2ccc(C)cc2)cc1,19.2,3.6,5.1,26.5,18.7
C=C(C)CN(CC)c1nc(N)c2c(N)nc3c(c2c1C#N)CC(=O)N3C12CC3CC(CC(C3)C1)C2,-0.9,41.7,61.7*,-14.8,-15.2
CC(NC(=O)Cn1cc(Br)c([N+](=O)[O-])n1)c1ccccc1 (stereo not drawn),-3.4,2.2,-9.3,6.1,-2.5
COc1ccc(CCNC(=O)C2CCC(=O)N(CC3CCCCC3)C2)cc1 (stereo not drawn),.,.,-7.8,.,11.3
O=C1/C(=C/c2cccnc2)CCC/C1=C\c1cccnc1,7.8,14.6,-1.3,38.4*,-0.9
SMILES,EBNA-1 inh,HCV core dimer,SUMO HTRF inh,ZTA DNA inh,HCV NS3 hel inh
COc1ccc2oc(C(=O)Nc3nc(-c4ccccn4)cs3)c(C)c2c1,0.0,55.7*,.,1.9,.
NNC(=O)Cn1c(-c2nonc2N)nc2ccccc21,-5.9,-3.4,15.0,4.7,-1.7
Cc1ccc(-n2cc(C(=O)c3ccc(F)cc3)nn2)cc1Cl,-6.5,69.6*,-4.3,8.0,-4.6
COc1ccc(NS(=O)(=O)c2cc(NC(=O)c3ccc(=O)[nH]n3)ccc2N2CCOCC2)cc1,.,.,.,6.9,.
O=C(CSc1ccsc1[N+](=O)[O-])N1CCN(c2ccc(Cl)cc2)CC1,-13.9,66.7*,23.5,-0.9,9.1
CC(=O)N(Cc1ccccc1)c1c(N)nc(N)[nH]c1=O,5.3,6.5,.,13.5,.
CCOc1ccc(C(=O)OCC(=O)N2CCCC2)cc1,4.3,0.0,6.7,-5.2,10.5
CCCCc1ccc(C2C(C#N)=C(N)SC(N)=C2C#N)s1,-10.0,59.3*,12.3,-10.7,30.2
NC(=O)c1c(NC(=O)CN2CCN(S(=O)(=O)c3ccccc3)CC2)sc2c1CCC2,-15.0,47.5*,.,-7.3,.
CCc1ccc(NC(=O)C2CCN(S(=O)(=O)c3c(C)noc3/C=C/N(C)C)CC2)cc1,-6.0,10.6,-8.9,3.9,1.4
O=C(CSc1nnc(Cc2ccccc2)c(=O)[nH]1)Nc1ccccc1,0.1,1.0,.,16.9,.
Cc1cc(OC(C(=O)O)c2ccccc2)c2c(C)c(Cc3ccccc3)c(=O)oc2c1 (stereo not drawn),7.8,22.7,51.1*,20.4,-1.3
COc1ccc(C(=O)COC(=O)c2cccnc2Cl)c(OC)c1,-0.5,68.3*,21.9,0.5,6.8
Cc1ccc(-c2cc(C(=O)Nc3ccccn3)c3ccccc3n2)o1,6.7,64.3*,20.1,5.6,22.4
Cc1ccc(CSCC(=O)N(C)CC(=O)Nc2ccc(Cl)c(Cl)c2)cc1,-6.8,-1.1,.,-8.1,.
Nc1nnc(CC(=O)N/N=C/c2cc([N+](=O)[O-])cc(Br)c2O)s1,5.6,12.1,99.2*,19.1,0.4
COCc1c(Br)c(C)nc(OCC(=O)N/N=C/c2cc(C)n(-c3ccc([N+](=O)[O-])cc3)c2C)c1C#N,-3.5,48.3*,17.9,2.9,0.4
COc1ccc(S(=O)(=O)Nc2cc3c4c(c2)CCN4C(=O)CC3)cc1OC,1.3,-1.3,.,3.6,.
CC1(C)C=Cc2c(c3c(c4c(=O)c(-c5ccc(O)cc5)coc24)OC(C)(C)CC3)O1,-7.5,7.1,0.7,-0.5,3.4
COc1ccc(/C(O)=C2/C(=O)C(=O)N(c3ccccn3)C2c2ccc(OC)cc2)cc1 (stereo not drawn),.,.,9.9,.,5.0
CC(C)c1ccc(S(=O)(=O)/N=C2/C=C(Sc3ncn[nH]3)C(=O)c3ccccc32)cc1,-14.5,-6.1,90.0*,27.3,19.5
